Results from ChEMBL document CHEMBL1944511, “Bakuchiol derivatives as novel and potent cytotoxic agents: a report” (Eur J Med Chem, 2012).

Assays:
A549 [1] = assay: Growth inhibition of human A549 cells at 30 uM after 48 hrs by sulpharhodamine B assay; type: functional; settings: A549, 48 h, read-out: GI
How it was run: (§1)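 This is the SRB protein-stain assay on adherent cells in RPMI-1640/MEM with 10% FCS. Each compound in DMSO (vehicle <0.2%) was applied at a single fixed concentration for 48 h. Cells were fixed with TCA and stained with SRB, and the dye was solubilised in Tris and read at 570/620 nm. Percent growth inhibition is relative to vehicle-treated controls, reported as mean ± SD of three experiments run in triplicate.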

HeLa [2] = assay: Growth inhibition of human HeLa cells at 50 uM after 48 hrs by sulpharhodamine B assay; type: functional; settings: read-out: GI; how it was run: as §1
THP-1 [3] = assay: Growth inhibition of human THP1 cells at 50 uM after 48 hrs by sulpharhodamine B assay; type: functional; settings: THP-1, 48 h, read-out: GI
How it was run: (§2)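 Cells grown in RPMI-1640/MEM with 10% FCS, penicillin/streptomycin, 37 °C, 5% CO2. Seeded in 96-well plates, allowed to adhere overnight, then exposed 48 h to analogs in DMSO (vehicle <0.2% in controls). TCA-fixed, stained with 0.4% SRB in 1% acetic acid, dye solubilized in 10 mM Tris base, OD 570 nm (ref 620 nm). Mean ± SD of three experiments run in triplicate.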

HEp-2 [4] = assay: Growth inhibition of human Hep2 cells at 50 uM after 48 hrs by sulpharhodamine B assay; type: functional; settings: HEp-2, 48 h, read-out: GI; how it was run: as §1
HEp-2 [5] = assay: Growth inhibition of human Hep2 cells at 30 uM after 48 hrs by sulpharhodamine B assay; type: functional; settings: HEp-2, 48 h, read-out: GI; how it was run: as §1
PC-3 [6] = assay: Growth inhibition of human PC3 cells at 50 uM after 48 hrs by sulpharhodamine B assay; type: functional; settings: PC-3, 48 h, read-out: GI; how it was run: as §2
HeLa [7] = assay: Growth inhibition of human HeLa cells at 30 uM after 48 hrs by sulpharhodamine B assay; type: functional; settings: read-out: GI; how it was run: as §1
MCF7 [8] = assay: Growth inhibition of human MCF7 cells at 50 uM after 48 hrs by sulpharhodamine B assay; type: functional; settings: MCF7, 48 h, read-out: GI; how it was run: as §1
OVCAR-5 [9] = assay: Growth inhibition of human OVCAR5 cells at 30 uM after 48 hrs by sulpharhodamine B assay; type: functional; settings: OVCAR-5, 48 h, read-out: GI; how it was run: as §1
IMR-32 [10] = assay: Growth inhibition of human IMR32 cells at 50 uM after 48 hrs by sulpharhodamine B assay; type: functional; settings: IMR-32, 48 h, read-out: GI; how it was run: as §1
MCF7 [11] = assay: Growth inhibition of human MCF7 cells at 30 uM after 48 hrs by sulpharhodamine B assay; type: functional; settings: MCF7, 48 h, read-out: GI; how it was run: as §1
PC-3 [12] = assay: Growth inhibition of human PC3 cells at 30 uM after 48 hrs by sulpharhodamine B assay; type: functional; settings: PC-3, 48 h, read-out: GI; how it was run: as §2
T47D = assay: Cytotoxicity against human T47D cells; type: functional, cell-based
IMR-32 [13] = assay: Growth inhibition of human IMR32 cells at 30 uM after 48 hrs by sulpharhodamine B assay; type: functional; settings: IMR-32, 48 h, read-out: GI; how it was run: as §1
OVCAR-5 [14] = assay: Growth inhibition of human OVCAR5 cells at 50 uM after 48 hrs by sulpharhodamine B assay; type: functional; settings: OVCAR-5, 48 h, read-out: GI; how it was run: as §1
A549 [15] = assay: Growth inhibition of human A549 cells at 50 uM after 48 hrs by sulpharhodamine B assay; type: functional; settings: A549, 48 h, read-out: GI; how it was run: as §1
THP-1 [16] = assay: Growth inhibition of human THP1 cells at 30 uM after 48 hrs by sulpharhodamine B assay; type: functional; settings: THP-1, 48 h, read-out: GI; how it was run: as §2

`C=C[C@@](C)(/C=C/c1ccc(O)cc1)CCC=C(C)C` [BAKUCHIOL] was tested, and the inhibition of growth at 30 µM (A549 [1]) was 30%, the inhibition of growth at 50 µM (HeLa [2]) was 55% and the inhibition of growth at 50 µM (THP-1 [3]) was 74%. For the same molecule, the inhibition of growth at 50 µM (HEp-2 [4]) was 53%, the inhibition of growth at 30 µM (HEp-2 [5]) was 20% and the inhibition of growth at 50 µM (PC-3 [6]) was 58%. For the same molecule, the inhibition of growth at 30 µM (HeLa [7]) was 20%, the inhibition of growth at 50 µM (MCF7 [8]) was 63% and the inhibition of growth at 30 µM (OVCAR-5 [9]) was 25%. It also gave an inhibition of growth at 50 µM (IMR-32 [10]) of 58%, an inhibition of growth at 30 µM (MCF7 [11]) of 33% and an inhibition of growth at 30 µM (PC-3 [12]) of 21%. The IC50 (T47D) was 28.9 µM, the inhibition of growth at 30 µM (IMR-32 [13]) was 31% and the inhibition of growth at 50 µM (OVCAR-5 [14]) was 66%. For the same molecule, the inhibition of growth at 50 µM (A549 [15]) was 63% and the inhibition of growth at 30 µM (THP-1 [16]) was 44%.
